Experimental data: ChEMBL document CHEMBL2406982, “Structure-activity relationships of new cyanothiophene inhibitors of the essential peptidoglycan biosynthesis enzyme MurF” (Eur J Med Chem, 2013)
Converted amounts (≈) assume the structure as drawn. The source made the active and inactive calls. No cut-off for these calls is given here.

Assays:
Escherichia coli [1] = assay: Inhibition of Escherichia coli MurF using D-Ala-D-Ala/UMtri-mDAP as substrate assessed as residual activity at 100 uM after 15 mins by Malachite green method
How it was run: (§1)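 Purified E. coli MurF in 50 mM Hepes pH 8.0, 50 mM MgCl2, 0.005% Triton X-114, with D-Ala-D-Ala, UMtri-mDAP and ATP. Compound was added in DMSO (final 5% v/v). Mixtures were incubated 15 min at 37 °C, quenched with Biomol reagent, and absorbance was read at 650 nm after 5 min. Runs were in duplicate. Residual activity was taken versus DMSO-only controls. IC50 came from residual activity at seven concentrations.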

Staphylococcus aureus [2] = assay: Inhibition of Staphylococcus aureus MurF using D-Ala-D-Ala/UMtri-L-Lys as substrate assessed as residual activity at 100 uM after 15 mins by Malachite green method
How it was run: (§2)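 S. aureus MurF, purified, assayed in 50 mM Hepes pH 8.0 with 20 mM MgCl2 and 0.005% Triton X-114, with D-Ala-D-Ala, UMtri-L-Lys and ATP. Compound was in DMSO (5% v/v final). After 15 min at 37 °C, Biomol reagent was added and A650 was read 5 min later. Duplicates were run. Residual activity was relative to 5% DMSO controls. IC50 was read as 50% residual activity across seven concentrations.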

Staphylococcus aureus [3] = assay: Antimicrobial activity against Staphylococcus aureus SH1000 by broth microdilution method; type: functional, organism-based
How it was run: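 MIC by broth microdilution in Mueller-Hinton broth following CLSI guidelines.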

Streptococcus pneumoniae = assay: Antimicrobial activity against Streptococcus pneumoniae R6 by broth microdilution method; type: functional
How it was run: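 MIC by CLSI broth microdilution in Mueller-Hinton broth supplemented with 5% (v/v) lysed horse blood.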

[4] = Inhibition of Streptococcus pneumoniae MurF using D-Ala-D-Ala/UMtri-L-Lys as substrate after 15 mins by Malachite green method
How it was run: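 Purified S. pneumoniae MurF in 50 mM Hepes pH 8.0, 50 mM MgCl2, 0.005% Triton X-114, with D-Ala-D-Ala, UMtri-L-Lys and ATP. Compound was added in DMSO (5% v/v final). Reactions ran 15 min at 37 °C, were stopped with Biomol malachite green reagent, and A650 was measured after 5 min. Runs were in duplicate. Residual activity was versus DMSO controls. IC50 was from seven concentrations.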

Escherichia coli [5] = assay: Antimicrobial activity against Escherichia coli AB734 by broth microdilution method; type: functional, organism-based
How it was run: (§3)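 Broth microdilution MIC per CLSI guidelines in Mueller-Hinton broth. E. coli 1411 and AB734 were also tested with added polymyxin B nonapeptide to permeabilise the outer membrane.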

Escherichia coli [6] = assay: Antimicrobial activity against Escherichia coli 1411 by broth microdilution method; type: functional, organism-based; how it was run: as §3
[7] = Inhibition of Escherichia coli MurF using D-Ala-D-Ala/UMtri-mDAP as substrate after 15 mins by Malachite green method; how it was run: as §1
[8] = Inhibition of Staphylococcus aureus MurF using D-Ala-D-Ala/UMtri-L-Lys as substrate after 15 mins by Malachite green method; how it was run: as §2

Structure (SMILES)	Activity (Escherichia coli [1]) [%]	Activity (Staphylococcus aureus [2]) [%]	MIC (Streptococcus pneumoniae) [µg/mL]	IC50 [4] [nM]	IC50 [7] [µM]	IC50 [8] [µM]	Activity (Staphylococcus aureus [3])	Activity (Escherichia coli [5])	Activity (Escherichia coli [6])
N#Cc1c(NC(=O)c2cc(S(=O)(=O)N3CCOCC3)c(Cl)cc2Cl)sc2c1CCN(CCC1CCNCC1)C2.O=C(O)C(F)(F)F	93	84	> 128	600			inactive	inactive	inactive
CC(C)(C)OC(=O)N1CCc2c(sc(NC(=O)c3cc(S(=O)(=O)N4CCOCC4)c(Cl)cc3Cl)c2C#N)C1	88	78	128 (≈ 213 µM)	19000			inactive	inactive	inactive
N#Cc1c(NC(=O)c2cc(S(=O)(=O)N3CCC(O)CC3)c(Cl)cc2Cl)sc2c1CCCC2	104	101	64 (≈ 124 µM)	10400			inactive	inactive	inactive
CC(C)(C)OC(=O)N1CCC(CCN2CCc3c(sc(NC(=O)c4cc(S(=O)(=O)N5CCOCC5)c(Cl)cc4Cl)c3C#N)C2)CC1							inactive	inactive	inactive
Cl.N#Cc1c(NC(=O)c2cc(S(=O)(=O)N3CCOCC3)c(Cl)cc2Cl)sc2c1CCNC2	94	81	128	47000			inactive	inactive	inactive
N#Cc1c(NC(=O)c2cc(S(=O)(=O)N3CCOCC3)c(Cl)cc2Cl)sc2c1CCN(C(=O)c1ccccc1)C2	93	107	> 128	27000			inactive	inactive	inactive
COC(=O)c1ccc(CN2CCc3c(sc(NC(=O)c4cc(S(=O)(=O)N5CCOCC5)c(Cl)cc4Cl)c3C#N)C2)cc1			> 128	720	59	88	inactive	inactive	inactive
COc1cc(CN2CCc3c(sc(NC(=O)c4cc(S(=O)(=O)N5CCOCC5)c(Cl)cc4Cl)c3C#N)C2)cc(OC)c1O			16 (≈ 24 µM)	48000	78	84	inactive	inactive	inactive
CC(=O)Oc1ccc(CN2CCc3c(sc(NC(=O)c4cc(S(=O)(=O)N5CCOCC5)c(Cl)cc4Cl)c3C#N)C2)cc1OC(C)=O			> 128	3030	88	89	inactive	inactive	inactive
N#Cc1c(NC(=O)c2cc(S(=O)(=O)N3CCCC(C(=O)O)C3)c(Cl)cc2Cl)sc2c1CCCC2 (stereo unspecified)	100	102	> 128	50000			inactive	inactive	inactive
N#Cc1c(NC(=O)c2cc(S(=O)(=O)N3CCC(C(=O)O)CC3)c(Cl)cc2Cl)sc2c1CCCC2	102	96	64 (≈ 118 µM)	17900			inactive	inactive	inactive
CC(=O)Oc1ccc(C2CCc3c(sc(NC(=O)c4cc(S(=O)(=O)N5CCOCC5)c(Cl)cc4Cl)c3C#N)C2)cc1 (stereo unspecified)	91	103	> 128	120			inactive	inactive	inactive
CCOC(=O)C1CCCN(S(=O)(=O)c2cc(C(=O)Nc3sc4c(c3C#N)CCCC4)c(Cl)cc2Cl)C1 (stereo unspecified)	94	93		131000			inactive	inactive	inactive
COc1ccc(C2CCc3c(sc(NC(=O)c4cc(S(=O)(=O)N5CCOCC5)c(Cl)cc4Cl)c3C#N)C2)cc1 (stereo unspecified)	90	85	> 128	170			inactive	inactive	inactive
N#Cc1c(NC(=O)c2cc(S(=O)(=O)N3CCC(=O)CC3)c(Cl)cc2Cl)sc2c1CCCC2	102	103	> 128	3370			inactive	inactive	inactive
CC1CCCCN1S(=O)(=O)c1cc(C(=O)Nc2sc3c(c2C#N)CCCC3)c(Cl)cc1Cl (stereo unspecified)	107	103	> 128	3750			inactive	inactive	inactive
N#Cc1c(NC(=O)c2cc(S(=O)(=O)N3CCOCC3)c(Cl)cc2Cl)sc2c1CCN(CC1CCCCC1)C2	63	64	> 128	460			inactive	inactive	inactive

Second part, led by results:

Activity (Escherichia coli [1]) [%]	Activity (Staphylococcus aureus [2]) [%]	MIC (Streptococcus pneumoniae) [µg/mL]	IC50 [4] [nM]	IC50 [7] [µM]	IC50 [8] [µM]	Structure (SMILES)	Activity (Staphylococcus aureus [3])	Activity (Escherichia coli [5])	Activity (Escherichia coli [6])
		> 128	990	73	109	N#Cc1c(NC(=O)c2cc(S(=O)(=O)N3CCOCC3)c(Cl)cc2Cl)sc2c1CCN(Cc1ccc3c(c1)OCO3)C2	inactive	inactive	inactive
68	84	> 128	180			N#Cc1c(NC(=O)c2cc(S(=O)(=O)N3CCOCC3)c(Cl)cc2Cl)sc2c1CCN(Cc1ccc(O)cc1)C2	inactive	inactive	inactive
		16 (≈ 26.3 µM)	420	81	91	N#Cc1c(NC(=O)c2cc(S(=O)(=O)N3CCOCC3)c(Cl)cc2Cl)sc2c1CCN(Cc1cccc(O)c1)C2	inactive	inactive	inactive
	64	> 128	4150	98		COc1cc(CN2CCc3c(sc(NC(=O)c4cc(S(=O)(=O)N5CCOCC5)c(Cl)cc4Cl)c3C#N)C2)ccc1O	inactive	inactive	inactive
		> 128	2550	67	118	N#Cc1c(NC(=O)c2cc(S(=O)(=O)N3CCOCC3)c(Cl)cc2Cl)sc2c1CCN(Cc1cccc(C(=O)O)c1)C2	inactive	inactive	inactive
		> 128	640	109	80	N#Cc1c(NC(=O)c2cc(S(=O)(=O)N3CCOCC3)c(Cl)cc2Cl)sc2c1CCN(Cc1ccccc1)C2	inactive	inactive	inactive
58		> 128	1920		92	N#Cc1ccc(CN2CCc3c(sc(NC(=O)c4cc(S(=O)(=O)N5CCOCC5)c(Cl)cc4Cl)c3C#N)C2)c(F)c1	inactive	inactive	inactive
		> 128	860	118	110	N#Cc1c(NC(=O)c2cc(S(=O)(=O)N3CCOCC3)c(Cl)cc2Cl)sc2c1CCN(Cc1ccc(C(=O)O)cc1)C2	inactive	inactive	inactive
		> 128	10400	37	66.5	COc1ccc(CN2CCc3c(sc(NC(=O)c4cc(S(=O)(=O)N5CCOCC5)c(Cl)cc4Cl)c3C#N)C2)cc1OC	inactive	inactive	inactive
81	79	32 (≈ 51.3 µM)	2750			N#Cc1c(NC(=O)c2cc(S(=O)(=O)N3CCOCC3)c(Cl)cc2Cl)sc2c1CCN(Cc1cc(O)ccc1O)C2	inactive	inactive	inactive
78	64	> 128	430			N#Cc1c(NC(=O)c2cc(S(=O)(=O)N3CCOCC3)c(Cl)cc2Cl)sc2c1CCN(Cc1ccc(O)c(O)c1)C2	inactive	inactive	inactive
